Test results: ChEMBL document CHEMBL1123816, “Synthesis and antidepressant properties of novel 2-substituted 4,5-dihydro-1H-imidazole derivatives” (J Med Chem, 1987)

Experiments:
[1] = target: T1, Adrenergic receptor alpha-1 (Rattus norvegicus, UniProt P15823+P23944+P43140); test: Ability to displace [3H]prazosin from alpha-1 adrenergic receptor in rat brain homogenates in vitro; assay type: tissue-based
T1 sequence (P15823 whole entry): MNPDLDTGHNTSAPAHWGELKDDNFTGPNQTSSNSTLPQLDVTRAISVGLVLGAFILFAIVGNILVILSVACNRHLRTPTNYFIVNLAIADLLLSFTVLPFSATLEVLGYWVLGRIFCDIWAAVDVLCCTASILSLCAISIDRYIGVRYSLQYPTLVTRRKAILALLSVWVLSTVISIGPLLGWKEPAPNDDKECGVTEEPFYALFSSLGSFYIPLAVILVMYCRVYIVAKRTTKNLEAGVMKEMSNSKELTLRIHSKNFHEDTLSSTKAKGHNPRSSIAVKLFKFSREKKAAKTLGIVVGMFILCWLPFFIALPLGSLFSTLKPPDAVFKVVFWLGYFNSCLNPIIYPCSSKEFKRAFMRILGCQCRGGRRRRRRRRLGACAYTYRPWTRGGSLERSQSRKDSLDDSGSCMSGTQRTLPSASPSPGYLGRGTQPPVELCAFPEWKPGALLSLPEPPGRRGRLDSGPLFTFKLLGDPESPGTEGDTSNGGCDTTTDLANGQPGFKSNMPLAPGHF
T1 sequence (P23944 whole entry): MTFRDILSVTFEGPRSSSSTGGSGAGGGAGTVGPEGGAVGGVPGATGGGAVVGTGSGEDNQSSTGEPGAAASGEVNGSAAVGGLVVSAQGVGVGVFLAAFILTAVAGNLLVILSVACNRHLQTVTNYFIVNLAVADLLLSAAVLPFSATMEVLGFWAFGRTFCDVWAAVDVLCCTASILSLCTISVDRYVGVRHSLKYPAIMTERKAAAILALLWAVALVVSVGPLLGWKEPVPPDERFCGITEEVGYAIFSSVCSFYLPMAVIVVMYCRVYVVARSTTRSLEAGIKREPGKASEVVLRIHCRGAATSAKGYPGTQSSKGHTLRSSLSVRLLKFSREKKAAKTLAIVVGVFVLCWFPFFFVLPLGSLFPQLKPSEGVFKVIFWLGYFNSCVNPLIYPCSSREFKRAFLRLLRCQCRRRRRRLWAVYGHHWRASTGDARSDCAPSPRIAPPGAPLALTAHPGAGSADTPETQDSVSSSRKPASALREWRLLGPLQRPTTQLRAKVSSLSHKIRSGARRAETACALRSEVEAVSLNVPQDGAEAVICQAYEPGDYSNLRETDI
T1 sequence (P43140 whole entry): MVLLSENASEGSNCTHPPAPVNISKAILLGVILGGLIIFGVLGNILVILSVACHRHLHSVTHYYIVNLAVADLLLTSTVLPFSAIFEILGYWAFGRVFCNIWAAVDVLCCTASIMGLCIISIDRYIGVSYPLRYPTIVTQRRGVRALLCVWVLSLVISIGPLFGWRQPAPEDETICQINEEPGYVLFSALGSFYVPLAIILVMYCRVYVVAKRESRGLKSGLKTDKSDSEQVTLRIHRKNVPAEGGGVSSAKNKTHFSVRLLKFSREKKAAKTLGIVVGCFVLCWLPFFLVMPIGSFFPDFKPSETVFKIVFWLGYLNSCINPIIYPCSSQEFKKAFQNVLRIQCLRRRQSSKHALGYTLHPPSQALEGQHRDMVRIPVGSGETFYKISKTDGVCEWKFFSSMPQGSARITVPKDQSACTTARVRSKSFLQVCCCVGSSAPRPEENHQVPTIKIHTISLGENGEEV
How it was run: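 Rat brain cortex membranes in 50 mM Tris pH 7.7, washed at 48000g, final resuspension 150 volumes. Incubated with 0.03 nM [3H]prazosin and graded test concentrations for 90 min at 25 °C. Unlabeled phentolamine (10 μM) defined nonspecific binding. Filtered on GF/B, scintillation counted. Triplicate assays; IC50 from logit plot converted to apparent Ki via Cheng–Prusoff.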

Mus musculus [2] = test: Effective dose required to antagonise clonidine-induced antinociception(ACA) in mouse by peroral administration at maximum response 100.; assay type: functional
Rattus norvegicus [3] = species: Rattus norvegicus; test: Inhibition of [3H]-dopamine uptake into rat brain synaptosomes in vitro;Values ranges from :18-39; assay type: functional
How it was run: (§1)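 Male Sprague–Dawley rat (180–240 g) cortex (NE, 5-HT) or striatum (DA) crude P2 synaptosomes in 0.32 M sucrose. Preincubated 5 min at 25 °C with drug in Krebs–Ringer phosphate containing ascorbate, EDTA, nialamide; 0.1 μM final [3H]amine added for 5 min. Stopped by cold saline and GF/B filtration; nonspecific uptake at 4 °C. IC50 with 95% limits computed.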

Rattus norvegicus [4] = species: Rattus norvegicus; test: Inhibition of [3H]norepinephrine uptake into rat brain synaptosomes in vitro;Values ranges from :20-180; assay type: functional; how it was run: as §1
Rattus norvegicus [5] = species: Rattus norvegicus; test: Inhibition of [3H]5-HT uptake into rat brain synaptosomes in vitro Values ranges from: 0.3-0.5; assay type: functional; how it was run: as §1
Mus musculus [6] = test: Effective dose required for inhibition of tetrabenazine-induced ptosis in mouse by peroral administration; Values ranges from 12-25; conditions: po
[7] = target: T1, Adrenergic receptor alpha-1; test: In vitro antagonistic activity against alpha-1 adrenergic receptor in isolated unstimulated rat vas deferens (methoxamine-induced contractions)
Mus musculus [8] = test: Effective dose required to antagonise clonidine-induced antinociception(ACA) in mouse by peroral administration;Values ranges from: 15-86; assay type: functional; conditions: po
Mus musculus [9] = test: Effective dose required for inhibition of tetrabenazine-induced ptosis in mouse by peroral administration at maximum response 30.; assay type: functional
Rattus norvegicus [10] = species: Rattus norvegicus; test: Inhibition of [3H]dopamine uptake into rat brain synaptosomes in vitro;Value ranges from:2.5-4.5; assay type: functional; how it was run: as §1
Rattus norvegicus [11] = species: Rattus norvegicus; test: Inhibition of [3H]norepinephrine uptake into rat brain synaptosomes in vitro;Value ranges from:1.9-4.4; assay type: functional; how it was run: as §1
Rattus norvegicus [12] = species: Rattus norvegicus; test: Inhibition of [3H]5-HT uptake into rat brain synaptosomes in vitro;Value ranges from:0.2-0.8; assay type: functional; how it was run: as §1

Ki [1] [nM]	IC50 (Rattus norvegicus [3]) [µM]	IC50 (Rattus norvegicus [4]) [µM]	IC50 (Rattus norvegicus [5]) [nM]	pA2 [7]	IC50 (Rattus norvegicus [10]) [µM]	IC50 (Rattus norvegicus [11]) [nM]	IC50 (Rattus norvegicus [12]) [nM]	SMILES	Inhibition (Mus musculus [2]) [%]	ED50 (Mus musculus [6]) [mg/kg]	ED50 (Mus musculus [8]) [mg/kg]	Inhibition (Mus musculus [9]) [%]
148	26	60	400	7.08	–	–	–	CC1=C(CC2=NCCN2)CCc2ccccc21.Cl	50	18	–	–
78	–	–	–	6.87	3.3	2900	400	C1=C(CC2=NCCN2)CCc2ccccc21.Cl [NAPAMEZOLE HYDROCHLORIDE]	–	–	36	35
